PKA-R2B act: activators of human PKA-R2B complex; PKA-R2B holoenzyme dissociation, Cy5-IP20 fluorescence polarization; R2B truncated from residue 108, S112A mutant; 0% DMSO only, 100% 113 µM cGMP; activation, % at 11.4 µM; 340,000 compounds, 0.079% hits;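 active = activation above a cutoff set at the mean over all compounds plus 3 SD, cut at about 18% in these data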;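 also: higher means more holoenzyme dissociation and a rise in polarization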
PKA-R1A act: PKA-R1A complex activation; 340,000 compounds, 0.083% hits; PKA-R1A dissociation, Cy5-IP20 fluorescence polarization; scaled: DMSO 0%, 113 µM cGMP 100%; activation, % at 11.4 µM; P00514+P68181;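 active = percent activation above the mean of all tested compounds plus 3 SD, cut at about 19% in these data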;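 also: higher means more PKAc released from R1A so a rise in polarization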
dFosB act-1: enhances mouse delta FosB homodimer DNA binding. activation, % at 25 µM. purified delta FosB, TAMRA-CDK5 oligo fluorescence polarization; percent of positive-control signal above neutral wells. 340,000 compounds, 0.99% hits. AID 493131. P13346;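 active = mean activation above about 17%, with every replicate also reaching it, limit read from the data, passing the limit was not always enough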
SR-BI HDL uptake: mouse SR-BI HDL lipid transfer inhibition. Q61009. ldlA[mSR-BI] CHO cells, DiI-HDL uptake fluorescence, 3 h. inhibition, % at 12.5 µM. 320,000 compounds, 0.96% hits. AID 488896;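 active = mean replicate inhibition of at least 70% and a set share of replicates each scoring 70 or more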
SR-BI uptake up: activators of SR-BI mediated HDL lipid uptake; CHO ldlA[mSR-BI] cells, DiI-HDL uptake fluorescence, 3 h; 100 = double the neutral-control signal; activation, % at 12.5 µM; 320,000 compounds, 0.096% hits;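 active = mean replicate activation of at least 60% and every replicate at or above 60%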
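Test system: SR-BI-overexpressing, LDLR-lacking CHO cells; Medium: Ham's F12 with 0.5% BSA, HEPES 25 mM, pH 7.4; Schedule: 3 h, 37 °C; Technique: bottom-read fluorescence, 550/595 nm.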
CDK5 p35 inh: inhibitors of human CDK5/p35 kinase | Q00535+Q15078 | AID 488839 | inhibition, % at 10 µM | 330,000 compounds, 0.01% hits | Recombinant CDK5/p35, ADP-Glo luminescence, 60 min;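 active = highest replicate inhibition of at least 50% and at least 75% of replicates reaching 50%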
Target sequence (Q00535 whole entry, looked up): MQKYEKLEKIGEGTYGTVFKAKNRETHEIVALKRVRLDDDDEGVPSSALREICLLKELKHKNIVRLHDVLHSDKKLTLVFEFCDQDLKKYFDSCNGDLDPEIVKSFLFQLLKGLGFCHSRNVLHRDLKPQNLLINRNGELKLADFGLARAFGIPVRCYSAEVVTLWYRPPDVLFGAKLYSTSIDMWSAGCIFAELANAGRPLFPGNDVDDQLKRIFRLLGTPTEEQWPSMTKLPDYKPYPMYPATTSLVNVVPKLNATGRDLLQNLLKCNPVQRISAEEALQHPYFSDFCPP
Target sequence (Q15078 whole entry, looked up): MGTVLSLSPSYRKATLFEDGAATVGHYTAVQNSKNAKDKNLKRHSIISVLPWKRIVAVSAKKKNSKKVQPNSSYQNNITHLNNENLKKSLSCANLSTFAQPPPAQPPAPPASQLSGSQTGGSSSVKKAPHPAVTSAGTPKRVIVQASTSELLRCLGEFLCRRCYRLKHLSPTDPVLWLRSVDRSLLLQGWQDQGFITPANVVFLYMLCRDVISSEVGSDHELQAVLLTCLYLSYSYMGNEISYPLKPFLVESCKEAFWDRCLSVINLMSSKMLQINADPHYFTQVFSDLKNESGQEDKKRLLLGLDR
dFosB act-2: enhances mouse delta FosB homodimer binding to DNA. purified delta FosB, TAMRA-CDK5 oligo fluorescence polarization; normalised: neutral wells 0, positive control 100. AID 588690. shares compounds with dFosB act-1. activation, % at 24.9 µM. 2,400 tested, under 10 active;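 active = highest replicate activation at or above 34% and every replicate reaching that threshold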;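 also: higher polarization means more probe DNA bound by delta FosB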
A number is an active result. An excerpt weighted towards active compounds, which were near 2.1% of everything screened.

Screening O=C(Nc1ccncc1)c1ccc2c(c1)C(=O)N(C1CCCCC1)C2=O returned PKA-R2B act inactive, PKA-R1A act inactive, dFosB act-1 26, SR-BI HDL uptake inactive, SR-BI uptake up inactive, CDK5 p35 inh inactive and dFosB act-2 inactive.
For Cn1c(N)c(C(=O)COC(=O)Cc2ccc(Cl)cc2)c(=O)n(C)c1=O the results were PKA-R2B act inactive, PKA-R1A act inactive, dFosB act-1 inactive, SR-BI HDL uptake inactive, SR-BI uptake up inactive and CDK5 p35 inh inactive.
CCOCCCn1c(SCC(=O)Nc2ccccc2OC)nc2ccccc2c1=O was read as PKA-R2B act inactive, PKA-R1A act inactive, dFosB act-1 inactive, SR-BI HDL uptake inactive, SR-BI uptake up inactive and CDK5 p35 inh inactive.
Screening CC(=O)c1cccc(NC(=O)Cn2c(=O)oc3cc(S(=O)(=O)N4CCCC4)ccc32)c1 returned PKA-R2B act inactive, PKA-R1A act inactive, dFosB act-1 32.8, SR-BI HDL uptake inactive, SR-BI uptake up inactive, CDK5 p35 inh inactive and dFosB act-2 inactive.
CCOCCOC(=O)c1[nH]c2c(c1C)C(=O)CC(c1ccccc1)C2 (configuration not stated) was read as PKA-R2B act inactive, PKA-R1A act inactive, dFosB act-1 inactive, SR-BI HDL uptake inactive, SR-BI uptake up inactive and CDK5 p35 inh inactive.
O=C(O)CC1Cc2ccccc2C1C(=O)O (configuration not stated) was read as PKA-R2B act inactive, PKA-R1A act inactive, dFosB act-1 inactive, SR-BI HDL uptake inactive, SR-BI uptake up inactive and CDK5 p35 inh inactive.
COCCCN1C(=O)N(c2ccc(F)cc2)C(=O)C1CC(=O)Nc1ccccc1 (configuration not stated) was read as PKA-R2B act inactive, PKA-R1A act inactive, dFosB act-1 inactive, SR-BI HDL uptake inactive, SR-BI uptake up inactive and CDK5 p35 inh inactive.
COc1ccc(/C=C/C(=O)Nc2c(C)nn(C)c2C)cc1COc1ccc(Cl)cc1Br was read as PKA-R2B act inactive, PKA-R1A act inactive, dFosB act-1 131, SR-BI HDL uptake inactive, SR-BI uptake up inactive, CDK5 p35 inh inactive and dFosB act-2 inactive.
Cc1ccc(NC(=O)CSc2nnc(NC(=O)C3CC3)s2)cc1 was read as PKA-R2B act inactive, PKA-R1A act inactive, dFosB act-1 31, SR-BI HDL uptake inactive, SR-BI uptake up inactive, CDK5 p35 inh inactive and dFosB act-2 inactive.
`CCOC(=O)CSc1nc(C)cc(C)n1` gave PKA-R2B act inactive, PKA-R1A act inactive, dFosB act-1 16.3, SR-BI HDL uptake inactive, SR-BI uptake up inactive, CDK5 p35 inh inactive and dFosB act-2 inactive.
For Cc1ccc(C(=O)OCC(=O)Nc2ccc3c(c2)OCCO3)cc1C the results were PKA-R2B act inactive, PKA-R1A act inactive, dFosB act-1 21.9, SR-BI HDL uptake inactive, SR-BI uptake up inactive, CDK5 p35 inh inactive and dFosB act-2 inactive.
`COc1cccc(NC(=O)NC2(C(F)(F)F)Oc3ccccc3O2)c1` gave PKA-R2B act inactive, PKA-R1A act inactive, dFosB act-1 inactive, SR-BI HDL uptake inactive and SR-BI uptake up inactive.
COc1cccc(-n2nnc3c(=O)n(CC(=O)Nc4ccc(C)cc4)cnc32)c1 was read as PKA-R2B act inactive, PKA-R1A act inactive, dFosB act-1 27, SR-BI HDL uptake inactive, SR-BI uptake up inactive, CDK5 p35 inh inactive and dFosB act-2 inactive.
For O=C(Nc1nccs1)c1cc2c(s1)-c1ccccc1OC2 the results were PKA-R2B act inactive, PKA-R1A act inactive, dFosB act-1 36.8, SR-BI HDL uptake inactive, SR-BI uptake up inactive, CDK5 p35 inh inactive and dFosB act-2 inactive.
For CCc1ccc(NC(=O)C(NS(=O)(=O)c2ccc3c(c2)CCN3C(C)=O)C(C)C)cc1 (configuration not stated) the results were PKA-R2B act inactive, PKA-R1A act inactive, dFosB act-1 37, SR-BI HDL uptake inactive, SR-BI uptake up inactive, CDK5 p35 inh inactive and dFosB act-2 inactive.
`CC(=O)c1sc(NC(=O)c2ccc(F)cc2)nc1-c1ccccc1` gave PKA-R2B act inactive, PKA-R1A act inactive, dFosB act-1 25.4, SR-BI HDL uptake inactive, SR-BI uptake up inactive, CDK5 p35 inh inactive and dFosB act-2 inactive.
`CCCCNC(=S)N(C)/N=C/c1ccc(OCC(=O)Nc2c(C)cc(C)cc2C)c(OC)c1` gave PKA-R2B act inactive, PKA-R1A act inactive, dFosB act-1 inactive, SR-BI HDL uptake inactive, SR-BI uptake up inactive and CDK5 p35 inh inactive.
Screening CC(C)Cc1ccc(C(C)CC2=CCC(CN(C)C)C2=O)cc1 (configuration not stated) returned PKA-R2B act inactive, PKA-R1A act inactive, dFosB act-1 inactive, SR-BI HDL uptake inactive, SR-BI uptake up inactive and CDK5 p35 inh inactive.
O=C(CN1C(=O)NC2(CCOc3ccccc32)C1=O)c1ccc[nH]1 (configuration not stated) was read as PKA-R2B act inactive, PKA-R1A act inactive, dFosB act-1 inactive, SR-BI HDL uptake inactive, SR-BI uptake up inactive and CDK5 p35 inh inactive.
Screening Cc1cc(NC(=O)CSc2nc3ccccc3c(=O)n2Cc2ccc(F)cc2)no1 returned PKA-R2B act inactive, PKA-R1A act inactive, dFosB act-1 42, SR-BI HDL uptake inactive, SR-BI uptake up inactive, CDK5 p35 inh inactive and dFosB act-2 inactive.
COc1cc2[nH]c(=O)n(Cc3ccc(C(=O)NCCCN4CCN(C)CC4)cc3)c(=O)c2cc1OC was read as PKA-R2B act inactive, PKA-R1A act inactive, dFosB act-1 32, SR-BI HDL uptake inactive, SR-BI uptake up inactive, CDK5 p35 inh inactive and dFosB act-2 inactive.
`O=S(=O)(/N=C(/Nc1cccc2ccccc12)c1ccccc1)c1ccc(F)cc1` gave PKA-R2B act inactive, PKA-R1A act inactive, dFosB act-1 inactive, SR-BI HDL uptake inactive and SR-BI uptake up inactive.
C[C@H](NC(=O)c1cccc([N+](=O)[O-])c1)C(=O)OCC(=O)c1ccccc1Br was read as PKA-R2B act inactive, PKA-R1A act inactive, dFosB act-1 inactive, SR-BI HDL uptake inactive, SR-BI uptake up inactive and CDK5 p35 inh inactive.
`COc1ccccc1NC(=O)Nc1nc(CC(=O)Nc2ccc(F)cc2)cs1` gave PKA-R2B act inactive, PKA-R1A act inactive, dFosB act-1 27, SR-BI HDL uptake inactive, SR-BI uptake up inactive, CDK5 p35 inh inactive and dFosB act-2 inactive.
`O=C(COC(=O)/C=C/c1ccccc1)NC1CCS(=O)(=O)C1` (configuration not stated) gave PKA-R2B act inactive, PKA-R1A act inactive, dFosB act-1 inactive, SR-BI HDL uptake inactive, SR-BI uptake up inactive and CDK5 p35 inh inactive.
